According to ChEMBL document CHEMBL4011639, “Discovery of Novel Nucleotide Prodrugs with Improved Potency Against HCV Variants Carrying NS5B S282T Mutation” (J Med Chem, 2017):

Key:
Mus musculus = test: Subacute toxicity in ICR mouse assessed as alteration in basic levels of SGOT at 100 to 1000 mg/kg, administered once a day via oral gavage for 14 days; format: organism-based; conditions: in vivo, 336 h
In short: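 ICR mice, 22−25 g, 5 per sex per group, gavaged daily for 14 days at 100, 500 or 1000 mg/kg in 30% PEG400/30% Tween 20/20% corn oil/20% water, with a vehicle control group. Observed daily for body weight change, skin and fur, inflammation and necrosis. Animals anesthetized on day 15; organ weights (liver, kidney) taken. Serum SGOT/SGPT compared with controls.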

[1] = Acute toxicity in ICR mouse administered as a single dose via oral gavage and observed over 14 days; conditions: in vivo

## CCCC(=O)Nc1ccn([C@@H]2O[C@H](CO[P@@](=O)(N[C@@H](C)C(=O)OC(C)C)Oc3ccccc3)[C@@H](O)[C@@]2(C)F)c(=O)n1
Mus musculus
  Activity: Non-Toxic
[1]
  NOAEL at 336 h: > 1800 mg/kg
